Assays:
MCF7 [1] = assay: Percent of effective dose for […] against proliferation of MCF-7 cells.; type: functional, Homo sapiens
In short: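 MCF-7 cells were kept 6 days in phenol-red-free MEM-based medium with 5% dextran-charcoal-stripped FCS, then seeded at 10000 cells/well. After 1 day they got test compound (10 pM to 1 µM) without E2, or vehicle (0.2% ethanol); medium was renewed every 2 days. DNA was assayed after 8–10 days in triplicate wells. % agonist = (TPE−control)/(E2−control)×100, from the EC50 or the maximum response.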

[2] = biological target: T1, Estrogen receptor (Bos taurus) (UniProt Q9XSB5+P49884); details: Uterus; Cytosol
MCF7 [3] = assay: Effective dose for [3H]- estradiol against proliferation of MCF-7 cells; type: functional, cell-based; details: Homo sapiens
MCF7 [4] = assay: Inhibitory activity against proliferation of MCF-7 cells in presence of 10e-6 M concentration of [3H]- estradiol (E2); type: functional; details: Homo sapiens
BT-20 [5] = assay: Inhibitory activity against proliferation of BT-20 cells in presence of TPE at 10e-5 M concentration.; type: functional; details: Homo sapiens
In short: (§1)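 ER-negative BT-20 cells were seeded at 40000/well in phenol-red-free MEM-based medium and exposed to compound (3–10 µM) for 5 or 6 days, with medium renewed every 2 days. DNA content was read in triplicate wells as % of vehicle control. Values are given as the IC30 and as % inhibition at 10^-5 M.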

MCF7 [6] = assay: Percent of inhibitory activity versus 0.1 nm […] against proliferation of MCF-7 cells.; type: functional, Homo sapiens
In short: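 Same MCF-7 pre-culture in steroid-depleted phenol-red-free medium, seeded at 10000 cells/well. Cells grew with 0.1 nM E2 plus various compound concentrations, medium renewed every 2 days, for 8 days. DNA was measured in triplicate wells, as % DNA relative to E2 alone. % antagonist = (E2−TPE)/(E2−control)×100, from the IC50 or the response at 10^-6 M.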

[7] = biological target: T1, Estrogen receptor (Bos taurus); details: Uterus; Cytosol; remark: listed apart in the source
BT-20 [8] = assay: Percent of inhibitory activity against proliferation of BT-20 cells in presence of TPE at 10e-5 M concentration.; type: functional; details: Homo sapiens; in short: as §1
[9] = biological target: T2, Anti-estrogen binding site (AEBS) (Homo sapiens) (UniProt Q15125+Q9UBM7); assay: Relative binding affinity for antiestrogen binding site (AEBS) of calf uterus cytosol; type: tissue-based
In short: (§2)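 Calf uterus was homogenized in TED buffer (10 mM Tris-HCl, 1.5 mM EDTA, 1 mM DTT, pH 7.4) and spun at 12000 g for 1 h at 0–4 °C. […] Free ligand was removed with dextran-charcoal, and bound ligand was counted by scintillation. RBA was taken from the 50% displacement concentration.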

[10] = biological target: T2, Anti-estrogen binding site (AEBS) (Homo sapiens); assay: Relative binding affinity for antiestrogen binding site (AEBS) of calf uterus 2 hr incubation at 0C; type: tissue-based; in short: as §2
MCF7 [11] = assay: Percent of inhibitory activity against proliferation of MCF-7 cells in presence of 10e-6 M concentration of […] (E2).; type: functional, Homo sapiens
In short: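 Cytotoxicity assay: MCF-7 cells were seeded at 20000/well in phenol-red-free medium with 5% DCC-treated FCS and exposed to compound (3–10 µM) plus 1 µM E2 for 6 days. Medium was renewed every 2 days. DNA content was read in triplicate wells as % of 1 µM E2 alone. Values are given as the IC30 and as % inhibition at 10^-5 M.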

MCF7 [12] = assay: In vitro inhibition of MCF-7 cell proliferation compared to 0.1 nM [3H]-estradiol.; type: functional, cell-based; details: Homo sapiens
[13] = biological target: T1, Estrogen receptor (Bos taurus); assay: Selectivity for relative binding affinity against estrogen receptor in at 2 hrs and 5 hr in calf uterus cytosol; type: protein assay
In short: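 Calf uterine cytosol (TED buffer, pH 7.4; 180000 g, 1 h) was incubated with 1 nM [3H]E2 and competitor (0.3 nM–10 µM, 1% ethanol), either 2 h at 0 °C or 5 h at 25 °C. Bound ligand was separated with dextran-charcoal and counted by scintillation. RBA came from the concentration giving 50% displacement relative to E2. The value is the ratio of the 25 °C RBA to the 0 °C RBA.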

Row | Structure (SMILES) | Agonism (MCF7 [1]) | RBA1 [2] | EC50 (MCF7 [3]) | IC30 (MCF7 [4]) | IC30 (BT-20 [5]) | Inhibition (MCF7 [6]) | RBA2 [7] | inhibition at 10 µM (BT-20 [8]) | relative binding affinity (RBA) ([9]; Bos taurus) | RBA ([10]; Bos taurus) | Inhibition (MCF7 [11]) | IC50 (MCF7 [12]) | relative binding affinity (RBA) [9] | RBA [10] | Selectivity [13]
1 | CN(C)c1ccc(C(=C(C#N)c2ccccc2)c2ccc(N(C)C)cc2)cc1 | 85% | 0.12 | 12 nM | 5.7 µM | 10 µM | 3% | 0.04 | 30% | < 0.1 | < 0.1 | 48% | – | – | – | –
2 | CCN(CC)CCOc1ccc(/C(=C(\C#N)c2ccccc2)c2ccc(O)cc2)cc1 | 12% | 3.6 | 0.03 nM | 3.9 µM | 3.5 µM | 100% | 3.4 | 94% | 6.9 | 6.9 | 89% | 0.025 µM | – | – | –
3 | CCN(CC)CCOc1ccc(C(C#N)=C(c2ccccc2)c2ccccc2)cc1 | 71% | 0.17 | 25 nM | 4.8 µM | 9.7 µM | 6% | 0.01 | 38% | 41 | 41 | 53% | – | – | – | –
4 | CCN(CC)CCOc1ccc(C(=C(C#N)c2ccccc2)c2ccc(OCCN(CC)CC)cc2)cc1 | 62% | 0.42 | 0.28 nM | 3.1 µM | 3.3 µM | 27% | 0.4 | 87% | 3.6 | 3.6 | 94% | > 1 µM | – | – | –
5 | CC/C(=C(/c1ccc(O)cc1)c1ccc(OCCN(C)C)cc1)c1ccccc1 | 61% | – | 0.016 nM | 5.3 µM | 9.3 µM | 91% | – | 33% | 20 | 20 | 74% | 0.022 µM | – | – | –
6 | N#CC(=C(c1ccc(O)cc1)c1ccc(O)cc1)c1ccccc1 | 62% | 28 | 0.059 nM | 10 µM | 10 µM | 31% | 62 | 30% | – | – | 30% | 0.0035 µM | – | – | –
7 | CC/C(=C(/c1ccccc1)c1ccc(OCCN(C)C)cc1)c1ccccc1 | 100% | – | 11 nM | 4.3 µM | 6.4 µM | 1% | – | 52% | 77 | 77 | 79% | – | – | – | –
8 | CC/C(=C(\c1ccccc1)c1ccc(OCCN(C)C)cc1)c1ccccc1 [TAMOXIFEN] | 21% | – | 0.11 nM | 6.5 µM | 5.7 µM | 90% | – | 56% | 100 | 100 | 49% | 0.219 µM | – | – | –
9 | COc1ccc(/C(=C(\C#N)c2ccccc2)c2ccc(O)cc2)cc1 | 26% | 6.1 | 0.2 nM | 9 µM | 2.7 µM | 80% | 0.66 | 47% | – | – | 36% | 0.149 µM | – | – | –
10 | Cc1ccc(/C(=C(\C#N)c2ccccc2)c2ccc(O)cc2)cc1 | 53% | 8.1 | 0.42 nM | 5.8 µM | 3.4 µM | 51% | 2.5 | 51% | – | – | 60% | 0.052 µM | – | – | –
11 | CCC(=C(c1ccc(O)cc1)c1ccc(OCCN(C)C)cc1)c1ccccc1 | 10% | – | 0.003 nM | 4 µM | 4.8 µM | 100% | – | 65% | – | – | 81% | 0.0025 µM | 40 | 40 | –
12 | Cc1ccc(/C(=C(\C#N)c2ccc(O)cc2)c2ccc(O)cc2)cc1 | 73% | 28 | 0.14 nM | 6.8 µM | 6.3 µM | 36% | 9.1 | 48% | – | – | 54% | 0.027 µM | – | – | –
13 | CCN(CC)CCOc1ccc(/C(=C(/C#N)c2ccccc2)c2ccc(O)cc2)cc1 | 16% | 126 | 0.02 nM | 4.8 µM | 6.4 µM | 100% | 108 | 57% | 27 | 27 | 77% | 0.0046 µM | – | – | 0.85
14 | CN(C)Cc1cc(C(=C(C#N)c2ccccc2)c2ccc(O)c(CN(C)C)c2)ccc1O | 31% | 0.3 | 44 nM | 8.5 µM | – | 7% | 0.01 | 15% | < 0.1 | < 0.1 | 36% | – | – | – | –

Reference: ChEMBL document CHEMBL1124584, “Effect of triphenylacrylonitrile derivatives on estradiol-receptor binding and on human breast cancer cell growth” (J Med Chem, 1989)
